Key:
[1] = tested on: lysine peptide Ac-RFAAKAA-COOH; experiment: Lysine peptide depletion, RapidFire-MS/MS DPRA; assay type: biochemical
In short: (§1)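 Lysine peptide (Ac-RFAAKAA-COOH) and alanine internal-standard peptide are mixed, each at 0.5 mM final, in acetate ammonia buffer pH 10.2. Test compound in DMSO […] is added in a 384-well plate and incubated 24 h at room temperature. The range is 12 μM–50 mM or 25 μM–100 mM. Samples are diluted to 0.05 μM, then analysed by C4 SPE with triple-quadrupole MRM. Peptide area is normalised to DMSO wells.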

[2] = tested on: lysine peptide Ac-RFAAKAA-COOH; experiment: Lysine peptide depletion, HPLC-TOF-MS; assay type: biochemical
In short: (§2)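 Peptide mixtures are separated on a C18 column (2.1×150 mm, 1.7 μm) at 60 °C and 0.4 mL/min. Mobile phases are water and acetonitrile with 0.1% formic acid, run over a 22 min gradient. Detection is by positive-mode ESI-TOF MS over m/z 150–1700. Seven concentrations of test compound are tested. Integrated lysine or alanine peptide area is normalised to the DMSO control.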

[3] = tested on: alanine peptide Ac-RFAAAAA-COOH; experiment: Alanine peptide signal, HPLC-TOF-MS; assay type: biochemical
In short: as §2

[4] = tested on: alanine peptide Ac-RFAAAAA-COOH; experiment: Alanine peptide; assay type: biochemical
In short: as §1

[5] = tested on: cysteine peptide Ac-RFAACAA-COOH; experiment: Cysteine peptide depletion, RapidFire-MS/MS DPRA; assay type: biochemical; details: for Detection as sensitizer in the cysteine peptide depletion assay: threshold defined by OECD test guideline 442C
[6] = tested on: cysteine peptide Ac-RFAACAA-COOH; experiment: Confirmation of chemical-cysteine peptide adduct by HPLC-TOF-MS; assay type: biochemical; details: HPLC-TOF-MS after 24 h incubation; Figure 6
In short: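 Cysteine peptide (Ac-RFAACAA-COOH) is mixed with alanine peptide and incubated with test compound for 24 h. The mixture is run by C18 LC (60 °C, 0.4 mL/min, 22 min water/acetonitrile 0.1% formic acid gradient) with positive-mode ESI-TOF MS over m/z 150–1700. Total ion chromatograms are recorded, and mass spectra of selected peaks are inspected for adduct or peptide dimer masses.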

lysine peptide = details: cited from earlier work
[7] = Precipitation in lysine peptide buffer; assay type: physicochemical; details: 100 mM added into the lysine peptide buffer

**Q.** With `O=CCCCC=O` [Glutaraldehyde] as the compound, how does the “Depletion of the lysine peptide at the highest tested concentrations” value [1] read?
**A.** more than 50%

**Q.** What about the “Lysine peptide signal vs concentration, RapidFire-MS/MS” value ([1]; lysine peptide area only, Figure 5E) of the same compound?
**A.** decreased in a concentration-dependent manner

**Q.** And the “Lysine peptide signal vs concentration, HPLC-TOF-MS” value ([2]; Figure 5E)?
**A.** decreased in a concentration-dependent manner

**Q.** And the “Alanine peptide signal vs concentration, HPLC-TOF-MS” value ([3]; Figure 5D)?
**A.** decreased in a concentration-dependent manner

**Q.** What about the “Alanine peptide signal vs concentration, RapidFire-MS/MS” value ([4]; Figure 5D) of the same compound?
**A.** decreased in a concentration-dependent manner

**Q.** Which results are given for `C=CC(=O)OCC` [Ethyl acrylate]?
**A.** Depletion of the lysine peptide at the highest tested concentrations [1]: more than 50%; Detection as sensitizer in the cysteine peptide depletion assay [5]: not detected

**Q.** Which “Adduct formation with cysteine peptide” value [6] does the source give for `C=C(C)C(=O)OCCOC(=O)C(=C)C` [Ethylene glycol dimethacrylate] here?
**A.** formed adduct peak with cysteine peptide

**Q.** For `CCCOC(=O)c1cc(O)c(O)c(O)c1` [Propyl gallate], which “Depletion of the lysine peptide at the highest tested concentrations” value [1] is on record?
**A.** more than 50%

**Q.** With `CCCCCCCCCCCCOC(=O)c1cc(O)c(O)c(O)c1` [Dodecyl gallate] as the compound, how does the “Detection as sensitizer in the cysteine peptide depletion assay” value (“Detection as sensitizer” for short) [5] read?
**A.** not detected

**Q.** For `O=C/C=C/c1ccccc1` [Cinnamic aldehyde], which “Adduct formation with cysteine peptide” value [6] is on record?
**A.** formed adduct peak with cysteine peptide

**Q.** What about the “Lysine peptide signal, HPLC-TOF-MS” value ([2]; at 100 mM, Figure 5B) of the same compound?
**A.** slight decrease

**Q.** And the “Alanine peptide signal, HPLC-TOF-MS” value ([3]; 7-point concentration range, Figure 5A)?
**A.** no changes were observed

**Q.** What about the “Decrease in alanine peptide signal (depletion), RapidFire-MS/MS” value ([4]; high concentrations (above 1 mM), area normalized to DMSO, Figure 5A) of the same compound?
**A.** > 60%

**Q.** With `CCCCCC` [n-Hexane] as the compound, how does the “Efficacy (% peptide depletion), cysteine peptide” value ([5]; pH 7.5) read?
**A.** Inactive

**Q.** What about the “IC50 (M), depletion of cysteine peptide” value ([5]; pH 7.5) of the same compound?
**A.** Inactive

**Q.** Which “Depletion of the lysine peptide at the highest tested concentrations” value [1] does the source give for `C=CC(=O)OCCO` [Hydroxyethyl acrylate] here?
**A.** more than 50%

**Q.** Which “Detection as sensitizer” value [5] does the source give for `C=C(C)C(=O)OCC(C)O` (stereo not shown) [2-Propenoic acid, 2-methyl-, monoester with 1,2-propanedio] here?
**A.** not detected

**Q.** For `O=CCc1ccccc1` [Phenylacetaldehyde], which “Detection as sensitizer” value [5] is on record?
**A.** not detected

**Q.** Which “Detection as sensitizer” value [5] does the source give for `O=C(NCNC(=O)NC1C(=O)NC(=O)N1CO)NC1C(=O)NC(=O)N1CO` (stereo not shown) [Imidazolidinyl urea] here?
**A.** not detected

**Q.** For `Oc1ccc(O)cc1` [Hydroquinone], which “Depletion of the lysine peptide at the highest tested concentrations” value [1] is on record?
**A.** more than 50%

**Q.** And the “Depletion of the lysine peptide” value (lysine peptide; at 0.5 mM, ref Gerberick et al., 2004)?
**A.** 83.3%

**Q.** For `CCCCCCCCCCCCCCCC(=O)Cl` [Palmitoyl chloride], which “Detection as sensitizer” value [5] is on record?
**A.** not detected

**Q.** What about the “Lysine peptide depletion (literature)” value (lysine peptide; ref No, O.T., 2015) of the same compound?
**A.** almost completely depleted lysine peptide

**Q.** And the “Precipitation on addition to lysine peptide buffer” value [7]?
**A.** immediate precipitation

Reference: paper PMC9527016 (Toxicology letters, 2020)
